In brackets after ≈: the same amount, converted by molar mass.
Experiments:
[1] = test system: Aspergillus fumigatus; assay: Antifungal activity against Aspergillus fumigatus assessed as inhibition zone diameter […] by agar dilution method; format: functional
Method in brief: (§1)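 Compounds in DMSO placed in punched wells on Sabouraud agar (peptone, glucose, agar, pH 5.7) lawned with saline spore suspension. Plates pre-dried 1 h at 37 °C. Controls in triplicate, incubation at 37 °C for 3-4 days, then inhibition zone diameter read in mm. Amphotericin B reference.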

[2] = test system: Klebsiella pneumoniae; assay: Antibacterial activity against Klebsiella pneumoniae assessed as inhibition zone diameter after 24 hrs […]; format: functional
Method in brief: (§2)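 Disc diffusion on nutrient agar. Inoculum 1-2 × 10^7 c.f.u/ml (0.5 McFarland) spread over the plate surface. Sterile 6.25 mm filter-paper discs soaked in a known concentration of compound. Solvent and growth controls included. Plates incubated inverted 24 h at 37 °C, then inhibition zone diameter measured in mm. Ciprofloxacin reference.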

[3] = test system: Staphylococcus aureus; assay: Antibacterial activity against Staphylococcus aureus ATCC 25923 after 24 hrs by broth dilution technique; format: functional; details: ATCC 25923, 24 h
Method in brief: (§3)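 MIC by broth dilution in nutrient broth with logarithmic serial twofold dilutions of compound. Inoculum approx. 5×10^5 c.f.u actively dividing bacteria. Incubated 24 h at 37 °C, growth monitored visually and spectrophotometrically. MIC taken as the lowest concentration (highest dilution) arresting growth. Ciprofloxacin reference.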

[4] = test system: Staphylococcus aureus; assay: Antibacterial activity against Staphylococcus aureus ATCC 25923 assessed as inhibition zone diameter after 24 hrs […]; format: functional; method in brief: as §2
[5] = test system: Trichophyton mentagrophytes; assay: Antifungal activity against Trichophyton mentagrophytes after 48 hrs […]; format: functional
[6] = test system: Candida albicans; assay: Antifungal activity against Candida albicans assessed as inhibition zone diameter […] by agar dilution method; format: functional; method in brief: as §1
[7] = test system: Trichophyton mentagrophytes; assay: Antifungal activity against Trichophyton mentagrophytes assessed as inhibition zone diameter […] by agar dilution method; format: functional; method in brief: as §1
[8] = test system: Aspergillus flavus; assay: Antifungal activity against Aspergillus flavus after 48 hrs […]; format: functional
[9] = test system: Pseudomonas aeruginosa; assay: Antibacterial activity against Pseudomonas aeruginosa ATCC 27853 assessed as inhibition zone diameter after 24 hrs […]; format: functional; method in brief: as §2
[10] = test system: Talaromyces marneffei; assay: Antifungal activity against Penicillium marneffei assessed as inhibition zone diameter […] by agar dilution method; format: functional; method in brief: as §1
[11] = test system: Klebsiella pneumoniae; assay: Antibacterial activity against Klebsiella pneumoniae after 24 hrs by broth dilution technique; format: functional; method in brief: as §3
[12] = test system: Candida albicans; assay: Antifungal activity against Candida albicans after 48 hrs […]; format: functional
[13] = test system: Aspergillus fumigatus; assay: Antifungal activity against Aspergillus fumigatus after 48 hrs […]; format: functional
[14] = test system: Escherichia coli; assay: Antibacterial activity against Escherichia coli ATCC 25922 after 24 hrs by broth dilution technique; format: functional; details: ATCC 25922, 24 h; method in brief: as §3
[15] = test system: Talaromyces marneffei; assay: Antifungal activity against Penicillium marneffei after 48 hrs […]; format: functional
[16] = test system: Streptococcus pyogenes; assay: Antibacterial activity against Streptococcus pyogenes assessed as inhibition zone diameter after 24 hrs by disc diffusion method
[17] = test system: Aspergillus flavus; assay: Antifungal activity against Aspergillus flavus assessed as inhibition zone diameter […] by agar dilution method; format: functional; method in brief: as §1
[18] = test system: Pseudomonas aeruginosa; assay: Antibacterial activity against Pseudomonas aeruginosa ATCC 27853 after 24 hrs by broth dilution technique; format: functional; details: ATCC 27853, 24 h; method in brief: as §3
[19] = test system: Streptococcus pyogenes; assay: Antibacterial activity against Streptococcus pyogenes after 24 hrs by broth dilution technique; format: functional; method in brief: as §3

Compound	inhibition zone (IZ) [1] [mm]	inhibition zone (IZ) [2] [mm]	MIC [3] [µg/mL]	inhibition zone (IZ) [4] [mm]	MIC [5] [µg/mL]	inhibition zone (IZ) [6] [mm]	inhibition zone (IZ) [7] [mm]	MIC [8] [µg/mL]	inhibition zone (IZ) [9] [mm]	inhibition zone (IZ) [10] [mm]	MIC [11] [µg/mL]	MIC [12] [µg/mL]	MIC [13] [µg/mL]	MIC [14] [µg/mL]	MIC [15] [µg/mL]	inhibition zone (IZ) [16] [mm]	inhibition zone (IZ) [17] [mm]	MIC [18] [µg/mL]	MIC [19] [µg/mL]
Nn1c(SCC(=O)Nc2c(Cl)cccc2Cl)nnc1-c1cc(F)c(Cl)cc1Cl	15	21	6.25 (≈ 13 µM)	18	25 (≈ 52 µM)	12	10	6.25 (≈ 13 µM)	23	13	6.25 (≈ 13 µM)	12.5 (≈ 26 µM)	12.5 (≈ 26 µM)	12.5 (≈ 26 µM)	12.5 (≈ 26 µM)	19	17	12.5 (≈ 26 µM)	6.25 (≈ 13 µM)
Nn1c(SCC(=O)Nc2ccc(F)cc2)nnc1-c1cc(F)c(Cl)cc1Cl	19	21	6.25 (≈ 14.5 µM)	23	6.25 (≈ 14.5 µM)	19	17	6.25 (≈ 14.5 µM)	30	24	6.25 (≈ 14.5 µM)	6.25 (≈ 14.5 µM)	6.25 (≈ 14.5 µM)	6.25 (≈ 14.5 µM)	6.25 (≈ 14.5 µM)	22	21	6.25 (≈ 14.5 µM)	6.25 (≈ 14.5 µM)
Cc1cccc(NC(=O)CSc2nnc(-c3cc(F)c(Cl)cc3Cl)n2N)c1C	20	17	6.25 (≈ 14.2 µM)	20	6.25 (≈ 14.2 µM)	18	16	12.5 (≈ 28.4 µM)	20	15	12.5 (≈ 28.4 µM)	6.25 (≈ 14.2 µM)	6.25 (≈ 14.2 µM)	12.5 (≈ 28.4 µM)	12.5 (≈ 28.4 µM)	24	15	12.5 (≈ 28.4 µM)	6.25 (≈ 14.2 µM)

Source: ChEMBL document CHEMBL1149770, “Synthesis and antimicrobial studies of novel dichlorofluorophenyl containing aminotriazolothiadiazines” (2008)
